Compound activity (PubChem BioAssay)
A selection: hits, their analogues and other compounds. The true share with any hit is near 1.8%.
Cneo AK release = Cryptococcus neoformans cell lysis inducers, primary screen, AK release luminescence, single concentration. C. neoformans lysis, adenylate kinase release luminescence, 4 h; normalised: neutral wells 0, clomiphene wells 100. lysis activity, % at 15 µM. AID 651654, 2012. 360,000 compounds, 0.2% hits;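 active means mean lysis activity across replicates of at least 80%, whatever share of replicates individually reach that level; inactive means mean lysis activity below 80%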
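Assay system: Cryptococcus neoformans yeast cells / Dosing: single-point compound dose / Timing: 4 h at 37 °C static, read 1 h later / Measured by: luminescence of released adenylate kinase using an AK detection reagent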
MT1-MMP act inh = blockers of MT1-MMP proenzyme processing, primary screen, HT1080 RFP-PRO-GFP cells, GFP/RFP fluorescence. GFP/RFP ratio fluorescence, overnight; percent of plate control window, DMSO zero. GFP/RFP ratio change, % at 20 µM. 360,000 compounds, 0.061% hits;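 active means GFP/RFP ratio change of at least 30% with cell ATP level not reduced by more than half and red fluorescence within 50% of control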
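Test system: HT1080 RFP-PRO-GFP cells; Benchmarks: DMSO and RFP-L50D-GFP cell wells; Timing: cells overnight before dosing, compound overnight, 37 °C, 5% CO2; Compound: one 20 µM compound dose with 1% DMSO; Read-out: GFP/RFP fluorescence ratio.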
DAGLB inh = DAGLB lipase inhibitors, primary screen, biochemical, fluorescence, HTS; Diacylglycerol lipase-beta (Homo sapiens), Q8NCG7; HEK293T DAGLB membrane lysate, EnzChek fluorogenic substrate; inhibition, % at 5.17 µM; 340,000 compounds, 0.059% hits; in the data active means inhibition above about 34%;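 further: 0% = enzyme with vehicle and 100% = wells lacking enzyme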
Target sequence (Q8NCG7 whole entry, looked up): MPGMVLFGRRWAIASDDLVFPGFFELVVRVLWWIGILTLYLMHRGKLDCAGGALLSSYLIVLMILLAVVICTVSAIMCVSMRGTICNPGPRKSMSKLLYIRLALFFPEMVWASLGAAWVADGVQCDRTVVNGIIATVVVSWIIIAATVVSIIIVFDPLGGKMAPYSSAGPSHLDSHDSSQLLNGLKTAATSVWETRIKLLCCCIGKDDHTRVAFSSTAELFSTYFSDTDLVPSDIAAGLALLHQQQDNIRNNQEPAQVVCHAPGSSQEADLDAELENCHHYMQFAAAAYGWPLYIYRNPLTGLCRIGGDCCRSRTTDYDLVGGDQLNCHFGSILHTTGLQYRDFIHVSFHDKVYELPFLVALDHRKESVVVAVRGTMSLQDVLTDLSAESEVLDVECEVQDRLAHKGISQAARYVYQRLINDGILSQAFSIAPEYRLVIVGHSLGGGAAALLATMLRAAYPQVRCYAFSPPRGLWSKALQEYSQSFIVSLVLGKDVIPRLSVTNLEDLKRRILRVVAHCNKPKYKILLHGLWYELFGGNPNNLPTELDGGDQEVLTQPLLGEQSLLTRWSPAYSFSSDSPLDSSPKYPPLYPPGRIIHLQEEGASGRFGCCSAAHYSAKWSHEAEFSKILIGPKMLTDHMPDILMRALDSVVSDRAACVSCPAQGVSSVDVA
SKN-1 block = suppressors of acrylamide-induced Pgst-4::GFP reporter in worms, primary screen, SKN-1 inhibitor project, whole organism, uHTS, GFP/RFP fluorescence ratio, strain VP596; 360,000 compounds, 0.49% hits; C. elegans VP596 Pgst-4::GFP/RFP ratio, 24 h; inhibition, % at 21.8 µM; AID 624304, 2012;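 active means interference check ratio from 0.5 to 1.5 plus GFP to RFP signal ratio inhibition reaching or exceeding a fixed threshold, cut at about 30% in these data, passing the limit was not always enough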
Ecoli rRNA inh = reduced GFP signal of wild-type E. coli, primary screen, bacterial rRNA inhibitor project, GFP/RFP fluorescence, OD600, single point | E. coli WT GFP vs humanized-ribosome RFP mutants, 24 h; stronger effect = lower value; DMSO median 0, no signal -100 | GFP signal change (wild-type ribosome), % (concentration not given with the values) | 350,000 compounds, 1.6% hits | AID 720706, 2013;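 active means significant combined selectivity score with lowered wild-type GFP, culture density cut under 30%, mutant RFP and density less affected; inactive means any of these conditions unmet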
hiPSC survival = enhancers of single-cell hiPSC survival, primary screen, ATPlite luminescence. 100% = ROCK inhibitor wells, 0% = DMSO. AID 602274, 2012. 360,000 compounds, 0.044% hits. survival enhancement, % at 20 µM; in the data active means survival enhancement above about 18%;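 further: cells exposed to compounds for 16 hours before the ATP read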
Numbers without * were called inactive; . = not tested or not shown; ! = a repeat was not active.

SMILES	Cneo AK release	MT1-MMP act inh	DAGLB inh	SKN-1 block	Ecoli rRNA inh	hiPSC survival
O=C(NCC1CCCCC1)[C@@H]1[C@@H](CO)[C@@H]2Cn3c(ccc(-c4ccccc4F)c3=O)[C@H]1N2	48	.	.	.	-3	.
Clc1ccc(CSc2ncn(-c3ccccc3)n2)cc1	2	-4	-5	77*	.	0
COCC(=O)N1[C@H](C(=O)Nc2ccccc2)[C@@H](CO)[C@@H]2Cn3c(ccc(-c4cccnc4)c3=O)[C@@H]21	49	.	.	.	2	.
CC(C)C1CC(CCNCc2ccc3c(c2)OCO3)(c2ccccc2)CCO1 (stereo not drawn)	.	1	-2	-19	-24*	-1
CCOc1cc(CNCCSc2nnnn2C)cc(Br)c1OCc1ccc(F)cc1	.	-2	-7	68*	-51	-2
CCCCn1cnc2sc(-c3ccccc3)cc2c1=O	0	3	-17	18	.	-3
CC(=O)Nc1nc2cc3c(cc2s1)OCCO3	-4	5	1	9	-6	-3
O=[N+]([O-])c1cccc(-c2noc(-c3ccco3)n2)c1	.	2	-6	53*	12	0
CCn1c(SCC(=O)Nc2nccs2)nnc1-c1cc2cccc(OC)c2o1	.	8	1	5	.	3
O=C(CCN1CCCCC1)NCC[C@@H]1CC[C@H](NC(=O)c2ccc(F)cc2)[C@@H](CO)O1	86*	.	.	.	2	.
CCN=c1scc(-c2ccc(F)cc2)n1/N=C/c1ccccn1	.	1	-5	45*	6	-1
O=C(O)c1ccc(Nc2ccc([N+](=O)[O-])c3nonc23)cc1	1	-1	8	44*	15	0
COC(=O)C1=C(C)N=c2s/c(=C/c3cccs3)c(=O)n2C1c1cccs1 (stereo not drawn)	1	-5	-2	39*	.	1
C[C@@H]1CN([C@H](C)CO)S(=O)(=O)c2ccc(-c3ccc(C(=O)N(C)C)cc3)cc2O[C@H]1CN(C)C(=O)Cc1ccccn1	93*!	-1	-2	4	11	-2
Cn1cnc([N+](=O)[O-])c1Oc1cccc(O)c1	.	0	1	6	.	-2
Cc1ccc(S(=O)(=O)N2[C@@H](c3ccc(Cl)cc3)C(C(=O)O)=CC[C@H]2c2cccs2)cc1	1	-3	6	7	-29*	-1
C[C@@H]1CCCCO[C@H](CN(C)C(=O)C2CCCCC2)[C@H](C)CN([C@H](C)CO)C(=O)c2cc(N(C)C)ccc2O1	.	.	.	.	-6	.
CN1c2ccc(-c3cccc(C#N)c3)cc2[C@H]2[C@H](CCN2S(=O)(=O)c2ccccc2)[C@H]1CO	-4	.	.	.	1	.
O=S(=O)(N[C@@H]1CC[C@H](CCn2cc(C3(O)CCCC3)nn2)O[C@H]1CO)c1ccccc1	4	.	.	.	0	.
Cc1ccc(NC2=C(Cl)C(=O)OC2OC(=O)c2ccccc2)c(C)c1 (stereo not drawn)	.	1	15	-1	-41*	-1
NS(=O)(=O)c1ccc(N=Nc2ccc(O)c3ncccc23)cc1	.	25	25	5	14	0
CO[C@H]1CN(C)C(=O)c2cc(NC(=O)C3CC3)ccc2OC[C@H](C)N(C(=O)NC(C)C)C[C@@H]1C	2	.	.	.	-1	.
CCCn1nnnc1NCc1ccccc1F	12	0	1	-13	10	0
Nc1ccc2nc(-c3ccccc3)sc2c1	-1	-6	-1	82*	.	-6
CCCNC(=O)N(C)C[C@H]1Oc2ncc(C#CC3CCCCC3)cc2C(=O)N([C@@H](C)CO)C[C@@H]1C	109*	.	.	.	4	.
SMILES	Cneo AK release	MT1-MMP act inh	DAGLB inh	SKN-1 block	Ecoli rRNA inh	hiPSC survival
O=C(C[C@@H]1C[C@H]2c3cc(NC(=O)C4CCC4)ccc3O[C@H]2[C@@H](CO)O1)NCc1cc(F)ccc1F	17	.	.	.	0	.
C[C@]12CCC(=O)C=C1CCC1C2CC[C@@]2(C)C1CCC21OCCO1 (stereo partly drawn)	-1	-1	-5	10	-54	-1
C[C@H](NC(=O)C[C@@H]1C[C@@H]2c3cc(NS(=O)(=O)c4ccc(F)cc4)ccc3O[C@@H]2[C@H](CO)O1)c1ccccc1	-3	.	.	.	-3	.
Cc1cnn(-c2nc(-c3cccs3)cc(C(F)(F)F)n2)c1	6	-2	-4	21	.	2
CCNC(=O)C[C@@H]1CC[C@@H]2[C@H](COc3ccc(NC(=O)Nc4ccccc4OC)cc3C(=O)N2C)O1	-2	.	.	.	1	.
CO[C@@H]1CN(C)C(=O)c2ccc(NS(=O)(=O)c3ccc(Oc4ccccc4)cc3)cc2OC[C@H](C)NC[C@@H]1C	5	.	.	.	2	.
Cc1onc(-c2ccccc2Cl)c1C(=O)Nc1nn[nH]n1	0	5	2	-2	-31*	1
Oc1c(Cl)cc(Cl)cc1/C=N/NC(=S)NC1CC2C=CC1C2 (stereo not drawn)	-1	-7	34	8	-31*	-1
CCOc1ccc(/C=C(\C(=O)O)c2ccc(S(=O)(=O)N3CCCCC3)s2)cc1OC	0	0	1	12	-23*	-2
Cc1ccccc1Nc1nc(N)nc(COC(=O)c2cccc(S(=O)(=O)N(C)C)c2)n1	2	13	1	5	-17*	-1
OC(c1ccc(Cl)cc1)c1ncc(-c2cccc(C(F)(F)F)c2)[nH]1 (stereo not drawn)	1	-1	.	12	-52	25*
O=C(NCCO)c1cc2c([nH]c3ccccc32)c(-c2ccccc2)n1	-2	4	-2	7	-28*	1
CCCCCc1ccc(-c2ccc(OC)cc2)nc1	-1	9	-3	21	-24*	2
O=C(CCc1nc2ccccc2s1)OCC(=O)c1ccccc1	.	-5	-2	5	-20*	0
